Test results reported in ChEMBL document CHEMBL1138265, “In vivo anti-Chagas vinylthio-, vinylsulfinyl-, and vinylsulfonylbenzofuroxan derivatives” (J Med Chem, 2007).
Calls of active or inactive are those of the source. The rule behind the calls is not given here.

Experiments:
[1] = biological target: Cruzipain (Trypanosoma cruzi) (UniProt P25779); assay: Inhibition of Trypanosoma cruzi Tulahuen 2 cruzipain at 100 uM
Procedure, shortened: (§1)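 Cruzipain purified from Tulahuen 2 epimastigotes by ConA-Sepharose affinity chromatography. Assayed in 50 mM Tris-acetate pH 8.0 with 0.3 mM Bz-Pro-Phe-Arg-pNA and 10 mM β-mercaptoethanol, A410 followed at 30 °C. Inhibitors added in DMSO, controls with matching DMSO, E-64 as reference. Tested at 10-100 µM; means of at least two measurements.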

[2] = biological target: T1, Cruzipain (Trypanosoma cruzi, UniProt P25779); assay: Inhibition of Trypanosoma cruzi Tulahuen 2 cruzipain; procedure, shortened: as §1
[3] = biological target: T1, Cruzipain; assay: Binding affinity to Trypanosoma cruzi Tulahuen 2 cruzipain
[4] = biological target: Trypanothione reductase (Trypanosoma cruzi) (UniProt P28593); assay: Inhibition of Trypanosoma cruzi trypanothione reductase assessed as volume activity per minute at 100 uM
[5] = biological target: Trypanothione reductase (Trypanosoma cruzi) (UniProt P28593); assay: Inhibition of Trypanosoma cruzi trypanothione reductase assessed as volume activity per min at 100 uM in presence of NADPH
Procedure, shortened: (§2)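 Time-dependent inactivation: 170 mU recombinant TR incubated at 25 °C in 40 mM HEPES, 1 mM EDTA, pH 7.5 with 100 µM inhibitor, with or without 160 µM NADPH, for 0-24 h. Aliquots diluted 200-fold and residual activity measured in the standard NADPH/TS2 assay at 340 nm. Controls: TR plus NADPH with DMSO, and TR plus inhibitor.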

[6] = biological target: Trypanothione reductase (Trypanosoma cruzi) (UniProt P28593); assay: Inhibition of Trypanosoma cruzi trypanothione reductase assessed as volume activity per min at 100 uM after 1 hr; procedure, shortened: as §2
[7] = biological target: Trypanothione reductase (Trypanosoma cruzi) (UniProt P28593); assay: Inhibition of Trypanosoma cruzi trypanothione reductase assessed as volume activity per min at 100 uM in presence of NADPH after 1 hr; procedure, shortened: as §2
[8] = test system: Trypanosoma cruzi; assay: Antitrypanosomal activity against Trypanosoma cruzi Tulahuen 2; type: functional, organism-based
Procedure, shortened: (§3)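 Epimastigotes from 5-day stationary culture inoculated at 1 × 10^6 cells/mL into medium with compound added from DMSO stock (final DMSO ≤0.4%; control 0.4% DMSO, no compound). Growth followed by A600; % inhibition from day 0 and day 5 absorbance versus control. IC50 = concentration reducing the day-5 absorbance ratio to 50%. Single-dose screen at 25 µM. Means of three experiments.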

[9] = test system: Trypanosoma cruzi; assay: Antitrypanosomal activity against Trypanosoma cruzi CL Brener; type: functional, organism-based; procedure, shortened: as §3
[10] = test system: Trypanosoma cruzi; assay: Antitrypanosomal activity against Trypanosoma cruzi Y; type: functional, organism-based; procedure, shortened: as §3
[11] = test system: THP-1; assay: Cytotoxicity against human THP1 cells after 48 hrs; type: cell-based; conditions: THP-1, 48 h
Procedure, shortened: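 THP-1 human macrophages in RPMI 1640 with 20% heat-inactivated FCS, left to attach 48 h at 37 °C, 5% CO2. Exposed to compounds at 25-1000 µM for 48 h, washed, then MTT 0.4 mg/mL for 3 h. Formazan dissolved in DMSO and read at OD595; % cytotoxicity corrected for compound-in-medium blanks. Triplicates per concentration, six growth controls; mean of two experiments.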

[12] = Selectivity index, ratio of IC50 for human THP1 cells to IC50 for Trypanosoma cruzi Tulahuen 2; type: functional, THP-1
[13] = Selectivity index, ratio of IC50 for human THP1 cells to IC50 for Trypanosoma cruzi CL Brener; type: functional, THP-1
[14] = Selectivity index, ratio of IC50 for human THP1 cells to IC50 for Trypanosoma cruzi Y; type: functional, THP-1
[15] = test system: Trypanosoma cruzi; assay: Effect on oxygen uptake in Trypanosoma cruzi Tulahuen 2 at 200 uM; type: functional, organism-based
Procedure, shortened: (§4)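 Tulahuen 2 epimastigotes grown 5 days, washed, resuspended in phosphate-saline buffer pH 7.4 with 5.5 mM glucose at 0.2 mg protein/mL (40 × 10^6 parasites/mL). O2 consumption measured by Clark electrode at 28 °C, compound 200 µM final in DMSO; control with 0.1% DMSO. Cyanide-insensitive respiration measured after 20 mM KCN.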

[16] = test system: Trypanosoma cruzi; assay: Effect on oxygen uptake in Trypanosoma cruzi Tulahuen 2 assessed as increase in oxygen consumption at 200 uM; type: functional, organism-based; procedure, shortened: as §4
[17] = biological target: Cruzipain (Trypanosoma cruzi) (UniProt P25779); assay: Inhibition of Trypanosoma cruzi Tulahuen 2 cruzipain at 10 uM; procedure, shortened: as §1
[18] = biological target: Cruzipain (Trypanosoma cruzi) (UniProt P25779); assay: Inhibition of Trypanosoma cruzi Tulahuen 2 cruzipain at 20 uM; procedure, shortened: as §1
[19] = biological target: Cruzipain (Trypanosoma cruzi) (UniProt P25779); assay: Inhibition of Trypanosoma cruzi Tulahuen 2 cruzipain at 50 uM; procedure, shortened: as §1
[20] = biological target: Trypanothione reductase (Trypanosoma cruzi) (UniProt P28593); assay: Inhibition of Trypanosoma cruzi trypanothione reductase assessed as volume activity per min at 100 uM after 4 hrs; procedure, shortened: as §2
[21] = biological target: Trypanothione reductase (Trypanosoma cruzi) (UniProt P28593); assay: Inhibition of Trypanosoma cruzi trypanothione reductase assessed as volume activity per min at 100 uM in presence of NADPH after 4 hrs; procedure, shortened: as §2
[22] = test system: Mus musculus; assay: Toxicity in Trypanosoma cruzi Tulahuen 2 infected Swiss mouse model of Chagas disease at 60 mg/kg, po; conditions: in vivo
[23] = test system: Trypanosoma cruzi; assay: Antitrypanosomal activity against Trypanosoma cruzi Tulahuen 2 infected Swiss mouse model of Chagas disease at 60 mg/kg, po after 41 days post infection
[24] = test system: Trypanosoma cruzi; assay: Antitrypanosomal activity against Trypanosoma cruzi Tulahuen 2 infected Swiss mouse model of Chagas disease at 60 mg/kg, po after 35 days post infection
[25] = biological target: Trypanothione reductase (Trypanosoma cruzi) (UniProt P28593); assay: Inhibition of Trypanosoma cruzi trypanothione reductase at 100 uM
[26] = biological target: Cruzipain (Trypanosoma cruzi) (UniProt P25779); assay: Inhibition of Trypanosoma cruzi Tulahuen 2 cruzipain at 25 uM; procedure, shortened: as §1

Chain of Trypanothione reductase (Trypanosoma cruzi) (P28593 whole entry, looked up): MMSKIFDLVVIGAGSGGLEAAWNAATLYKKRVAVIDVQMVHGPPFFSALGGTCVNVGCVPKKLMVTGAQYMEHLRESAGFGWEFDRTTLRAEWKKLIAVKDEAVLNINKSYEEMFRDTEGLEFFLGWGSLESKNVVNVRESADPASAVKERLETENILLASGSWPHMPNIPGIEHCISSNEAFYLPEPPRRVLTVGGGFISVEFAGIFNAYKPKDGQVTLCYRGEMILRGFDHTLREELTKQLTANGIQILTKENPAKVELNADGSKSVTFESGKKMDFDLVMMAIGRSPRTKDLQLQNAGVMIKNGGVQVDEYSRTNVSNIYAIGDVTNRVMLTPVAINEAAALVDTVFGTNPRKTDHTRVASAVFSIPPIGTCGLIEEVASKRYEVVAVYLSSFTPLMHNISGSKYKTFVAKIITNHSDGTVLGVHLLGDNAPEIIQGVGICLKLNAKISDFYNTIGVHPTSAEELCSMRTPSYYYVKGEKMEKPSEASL
T1 sequence (P25779 whole entry): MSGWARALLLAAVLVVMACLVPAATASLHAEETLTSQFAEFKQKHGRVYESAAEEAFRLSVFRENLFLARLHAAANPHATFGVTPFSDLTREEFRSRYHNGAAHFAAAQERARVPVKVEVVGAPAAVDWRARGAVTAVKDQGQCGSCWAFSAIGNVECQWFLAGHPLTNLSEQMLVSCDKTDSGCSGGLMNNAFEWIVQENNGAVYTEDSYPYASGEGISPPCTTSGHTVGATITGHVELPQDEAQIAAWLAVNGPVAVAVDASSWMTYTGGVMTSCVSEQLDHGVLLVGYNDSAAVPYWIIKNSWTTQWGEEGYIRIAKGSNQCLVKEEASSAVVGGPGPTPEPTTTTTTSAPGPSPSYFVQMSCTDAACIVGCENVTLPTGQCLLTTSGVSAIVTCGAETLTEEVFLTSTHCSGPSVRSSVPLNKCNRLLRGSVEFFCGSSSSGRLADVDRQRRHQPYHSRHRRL
Chain of Cruzipain (Trypanosoma cruzi) (P25779 123-467 limits assumed): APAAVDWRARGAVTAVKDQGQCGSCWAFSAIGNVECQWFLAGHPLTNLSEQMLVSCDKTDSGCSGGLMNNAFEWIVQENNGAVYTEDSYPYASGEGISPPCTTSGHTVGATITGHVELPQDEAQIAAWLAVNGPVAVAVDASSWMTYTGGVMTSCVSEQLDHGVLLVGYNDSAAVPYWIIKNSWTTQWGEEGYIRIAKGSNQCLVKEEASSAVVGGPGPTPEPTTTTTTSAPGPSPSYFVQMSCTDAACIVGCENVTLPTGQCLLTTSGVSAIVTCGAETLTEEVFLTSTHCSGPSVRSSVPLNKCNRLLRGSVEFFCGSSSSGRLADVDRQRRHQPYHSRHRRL

Row | Structure (SMILES) | inhibition [1] | IC50 [8] | IC50 [9] | IC50 [10] | IC50 [11] | Ratio IC50 [12] | Ratio IC50 [13] | Ratio IC50 [14] | inhibition [17] | inhibition [18] | inhibition [19] | Activity [22] | Activity [23] | Activity [24] | also measured
1 | O=S(=O)(/C=C/c1ccc2c(c1)no[n+]2[O-])c1ccccc1 | 0% | 1.6 µM | 7.6 µM | 5 µM | 409 µM | 255.6 | 53.8 | 81.8 | 0% | 0% | 35% | Non-toxic | Active | Active | IC50 [2]: > 50 µM; Kd [3]: 500 µM; deltaA [4]: 0.102; deltaA [5]: 0.101; deltaA [6]: 0.11; deltaA [7]: 0.099; Activity [15]: inactive; Activity [16]: inactive; deltaA [20]: 0.106; deltaA [21]: 0.098
2 | O=S(=O)(/C=C\c1ccc2c(c1)no[n+]2[O-])c1ccccc1 | 19% | 1.1 µM | 6.1 µM | 2.1 µM | 109 µM | 99.1 | 17.9 | 51.9 | 2% | 3% | 24% | Non-toxic | Active | Active | IC50 [2]: > 50 µM; Kd [3]: 1100 µM; deltaA [4]: 0.104; deltaA [5]: 0.097; deltaA [6]: 0.102; deltaA [7]: 0.084; Activity [15]: inactive; Activity [16]: inactive; deltaA [21]: 0.088
3 | [O-][n+]1onc2cc(/C=C\Sc3ccccc3)ccc21 | – | 3.8 µM | 3.5 µM | 10 µM | – | – | – | – | – | – | – | Non-toxic | Active | Active | –
4 | [O-][n+]1onc2cc(/C=C/c3ccccc3)ccc21 | 22% | 10.8 µM | 7.5 µM | 6.2 µM | 110 µM | 10.2 | 14.7 | 17.7 | 12% | 0% | 43% | – | – | – | –
5 | O=S(=O)(CCO)Cc1ccc2c(c1)no[n+]2[O-] | – | > 25 µM | – | – | 300 µM | <12 | – | – | – | – | – | – | – | – | –
6 | CC(=O)N1CCN(c2ccc(OCC3COC(Cn4ccnc4)(c4ccc(Cl)cc4Cl)O3)cc2)CC1 (configuration not stated) [KETOCONAZOLE] | – | 10 µM | 5 µM | 9.8 µM | 44 µM | 4.4 | 8.8 | 4.5 | – | – | – | – | – | – | –
7 | C=CS(=O)(=O)Cc1ccc2c(c1)no[n+]2[O-] | – | 14.6 µM | 9.1 µM | 12.3 µM | 274 µM | 18.8 | 30.1 | 22.3 | – | – | – | – | – | – | –
8 | O=C(Cn1ccnc1[N+](=O)[O-])NCc1ccccc1 [BENZNIDAZOLE] | – | 7.4 µM | 4.5 µM | 3.8 µM | – | – | – | – | – | – | – | Non-toxic | – | – | –
9 | [O-][n+]1onc2cc(/C=C/[S+]([O-])c3ccccc3)ccc21 (configuration not stated) | 12% | 2.6 µM | 15.1 µM | 8.8 µM | 124 µM | 47.7 | 8.2 | 14.1 | 2% | 0% | 24% | Non-toxic | Active | Active | inhibition [25]: 13%; deltaA [4]: 0.104; deltaA [5]: 0.103; deltaA [6]: 0.086; deltaA [7]: 0.105; deltaA [20]: 0.091; deltaA [21]: 0.105
10 | CC1CS(=O)(=O)CCN1/N=C/c1ccc([N+](=O)[O-])o1 (configuration not stated) [NIFURTIMOX] | – | 7.7 µM | 8.5 µM | 6.5 µM | – | – | – | – | – | – | – | – | – | – | –
11 | CN(C/C=C/C#CC(C)(C)C)Cc1cccc2ccccc12 [TERBINAFINE] | – | 17.1 µM | 42 µM | 44.7 µM | 329 µM | 19.3 | 7.8 | 7.4 | – | – | – | – | – | – | –
12 | CC(C)C[C@H](NC(=O)[C@H]1O[C@@H]1C(=O)O)C(=O)NCCCCN=C(N)N | – | – | – | – | – | – | – | – | 100% | – | – | – | – | – | –
13 | [O-][n+]1onc2cc(/C=C/Sc3ccccc3)ccc21 | – | 2.6 µM | 4.7 µM | 7.6 µM | – | – | – | – | 0% | – | 25% | Non-toxic | Active | Active | inhibition [26]: 15%
14 | [O-][n+]1onc2cc(/C=C\c3ccccc3)ccc21 | 44% | 7 µM | 15.7 µM | 9 µM | 62.6 µM | 8.9 | 4 | 7 | 19% | 11% | 20% | – | – | – | –
